# Compound activity: PubChem, several laboratories
# FXIa inh = factor XIa (human) inhibition; AID 798; inhibition, % at 5 µM; purified FXIa, Boc-Glu-Ala-Arg-AMC fluorogenic substrate; actives 0.14% (n = 220,000); P03951;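 active = inhibition of at least 40%; inactive = inhibition below 40%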;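 note: fluorescence of freed AMC excited at 355 nm; 0% = enzyme without compound and 100% = no enzyme blank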
# Target sequence (P03951 19-387 limits assumed): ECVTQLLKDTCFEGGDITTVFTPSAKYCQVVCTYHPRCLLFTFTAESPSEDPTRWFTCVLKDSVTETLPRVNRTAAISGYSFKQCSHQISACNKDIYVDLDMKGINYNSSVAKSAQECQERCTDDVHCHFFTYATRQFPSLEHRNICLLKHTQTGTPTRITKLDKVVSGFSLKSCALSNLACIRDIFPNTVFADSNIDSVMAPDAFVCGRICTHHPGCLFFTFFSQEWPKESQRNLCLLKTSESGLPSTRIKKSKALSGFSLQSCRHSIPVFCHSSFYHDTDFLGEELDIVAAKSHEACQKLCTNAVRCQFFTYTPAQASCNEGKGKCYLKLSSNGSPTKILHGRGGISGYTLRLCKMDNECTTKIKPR
# Target sequence (P03951 388-625 limits assumed): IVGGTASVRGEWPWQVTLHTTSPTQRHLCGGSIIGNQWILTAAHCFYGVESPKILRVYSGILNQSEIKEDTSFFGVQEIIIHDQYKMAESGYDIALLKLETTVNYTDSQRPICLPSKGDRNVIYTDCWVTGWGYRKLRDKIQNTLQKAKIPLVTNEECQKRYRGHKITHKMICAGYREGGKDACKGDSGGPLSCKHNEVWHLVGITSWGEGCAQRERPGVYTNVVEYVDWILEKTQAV
# FXIIa inh = blocks human coagulation factor XIIa protease activity | actives 0.3% (n = 220,000) | purified FXIIa, Boc-QGR-AMC fluorogenic substrate, 2 h | inhibition, % at 5 µM; in the data active = inhibition above about 40%;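 note: 0% = enzyme with no compound and 100% = blank without enzyme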
# Furin inhibitor = inhibitors of human furin. inhibition, % at 20 µM or 30 µM. P09958. actives 0.061% (n = 220,000). purified furin, fluorogenic substrate cleavage. AID 463115; in the data active = inhibition above about 25%
# Thrombin inh = inhibitors of human thrombin; P00734; alpha-thrombin, Boc-VPR-AMC fluorogenic substrate cleavage; inhibition, % at 5 µM; actives 0.26% (n = 220,000); AID 1046;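 active = inhibition at or above 40%; inactive = inhibition below 40%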;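 note: 0% = enzyme with no compound and 100% = wells without enzyme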
#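 Test system: human alpha-thrombin; medium: pH 7.5 Tris-saline with Tween 20; times: reaction at room temperature; signal: AMC fluorescence at 355 nm excitation and 460 nm emission; also added: Boc-VPR-AMC substrate, 15 µM final; dosing: one concentration per compound, 5 µM, with 0.2% DMSO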
# KLK5 inh = blocks human kallikrein 5 protease activity; recombinant hK5, fluorogenic AMC substrate cleavage; inhibition, % at 5 µM; actives 0.59% (n = 210,000);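 active = inhibition of 40% or more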;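 note: 0% = enzyme controls without compound and 100% = no-enzyme blanks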
# Starred values were filed as active, the others as inactive; · = no result given. Sampled rows, rich in hits. Any-hit rate of the full collection: about 1.1%.
SMILES,FXIa inh,FXIIa inh,Furin inhibitor,Thrombin inh,KLK5 inh
C=CCn1c(SCC(=O)Nc2nc(C)cs2)nnc1C(NC(=O)c1ccccc1)C(C)C (stereo unspecified),4,15,-14,18,51*
COCCCNC(=O)CC1Oc2ccccc2NC1=O (stereo unspecified),14,11,-10,16,56*
Cn1c(C(=O)N2CCCC2)cc2c(=O)n(C)c3ccccc3c21,4,17,-15,0,-1
COc1ccc(/C=C2/SC(=S)N(n3c(C)ccc3C)C2=O)cc1,1,84*,-11,-8,-14
CC(C)(CO)NCC(O)Cn1cc(C=O)c2ccccc21 (stereo unspecified),-2,6,-12,-6,2
Cc1nc(SCC(=O)Nc2ccc(OCc3ccccc3)cc2)n[nH]1,0,7,-30,0,·
O=C(O)CCC(=O)CCC(=O)c1ccc(Cl)cc1,9,33,-19,14,44*
O=c1[nH]c(CN2CCN(Cc3ccccc3)CC2)nc2scc(-c3ccccc3)c12,1,9,-21,1,0
O=C1CC(SCc2nc3ccccc3[nH]2)C(=O)N1c1cccc(Cl)c1 (stereo unspecified),-3,10,0,0,-7
Cc1ccc(C(=O)n2c(-c3ccccc3)cnc2SCC(=O)Nc2ccccc2)cc1,18,19,-15,16,4
COc1ccc(C2=NN(C(=O)CCCC(=O)O)C(c3cn(-c4ccccc4)nc3-c3ccccc3)C2)cc1 (stereo unspecified),24,40*,0,19,17
CC(C)Nc1nc(C#N)nc(NC(C)C)n1,2,6,-32,102*,97*
Cc1ccc(C)n1-c1ccc(-c2nnco2)cc1,1,-5,-31,40*,21
CC(C)(C)C(=O)NC1(C(F)(F)F)NC(=O)N(c2ccc(F)cc2)C1=O (stereo unspecified),-3,9,-27,-1,6
Cc1cc(C(=O)Nc2nc(C)c(C(=O)N(C)C)s2)ccc1[N+](=O)[O-],15,53*,-14,43*,24
Cc1ccc(C(=O)NC(=S)Nc2ccc(S(=O)(=O)N(C)c3ccccc3)cc2)cc1,-2,-8,-16,-9,-20
CCCSc1nnc(NC(=O)Nc2ccc(F)cc2)s1,8,17,-16,0,-2
O=C(NC(=S)Nn1cnnc1)c1ccccc1Cl,34,28,-1,45*,48*
Cc1cc(=O)oc2ccc(OCC(=O)NCc3ccco3)cc12,8,19,-17,-1,3
COc1ccc(CNc2nc(-c3cccnc3)nn2C(=O)CC(C)C)cc1,-5,5,-30,95*,-1
COCC(=O)n1nc(-c2ccc(C)cc2)nc1NCc1ccc(F)cc1,-6,-6,-21,79*,-17
Cc1[nH]c2ccccc2c1C(=O)C(=O)NCc1ccco1,-6,-3,-18,3,-18
COc1cccc(NC(=O)Nc2ccccc2SC)c1,31,102*,-9,27,23
CCN(CC)CCCNCC(=O)Nc1ccc(OC)c(Cl)c1,40,37,-8,11,42*
O=C(NCc1cccnc1)C(=O)N/N=C/c1ccc([N+](=O)[O-])cc1,-4,5,1,-1,-2
SMILES,FXIa inh,FXIIa inh,Furin inhibitor,Thrombin inh,KLK5 inh
CCC(=O)n1nc(-c2ccc(OC)cc2)nc1SC,6,11,-19,28,-7
O=C(Nc1ncc(Cc2ccccc2)s1)c1cccs1,34,42*,-14,0,-15
Cn1c2ccccc2c(=O)c2c(=O)n(Cc3ccccc3)c(-c3ccc(F)cc3)nc21,-5,6,-18,-2,3
Cc1ccccc1-n1cc(-c2ccc(Br)cc2)nc1SCC(N)=O,28,16,3,19,46*
CC1(c2ccc(Cl)cc2)NC(=O)CS1 (stereo unspecified),-7,3,-18,-19,-4
COc1ccc(C(C)C)cc1S(=O)(=O)Nc1ccncc1,26,23,-7,46*,26
CSc1nc(Sc2ccccc2)c2ccccc2n1,2,3,-19,9,-18
Cc1c(O)ccc(/C=N/Nc2nc(-c3cccnc3)nc3ccccc23)c1O,0,5,-20,1,3
CSCCC(NC(=O)c1cncc(Br)c1)C(=O)O (stereo unspecified),-3,16,-11,9,52*
NC(=O)C[n+]1cccc(CNC(=O)c2ccc(OC(F)F)cc2)c1,2,3,-20,1,-2
O=Cc1c(C(=O)O)n(CC(=O)O)c2ccccc12,3,-1,-9,-3,16
N/C(=N\OC(=O)c1ccc(Cl)c(Cl)c1)c1cccnc1,-16,-13,-10,-5,-17
O=C(NC1CCCCC1)C1CCN(c2nnnn2-c2ccccc2)CC1,27,21,-4,82*,28
CC/C=C/C(=O)N1CC2(CC(c3cccc(NC(=O)CCCCC)c3)=NO2)C[C@H]1C(N)=O (stereo partly specified),42*,16,1,-2,31
O=C(CSc1nc2cccnc2n1Cc1ccccc1)N1CCCC1,6,20,-3,19,46*
O=C1CN=C(Nc2ccccc2Cl)N1c1ccccc1,-4,12,-7,-2,6
Fc1ccccc1-c1csc(=Nc2cccnc2)n1CCCn1ccnc1,-3,10,-7,-5,-4
Cc1ccc(/C=N/NC(=O)c2ccccc2OCc2cccc(Br)c2)o1,0,8,-13,-5,0
Cc1cc2ncn(C(=O)c3ccc4c(c3)OCO4)c2cc1C,18,-8,-23,41*,6
O=C(N/N=C/c1ccc(OC(F)F)cc1)c1cccc(S(=O)(=O)N2CCOCC2)c1,0,9,-19,-2,-2
O=C(NCc1ccco1)c1scc2c1OCCO2,14,43*,-10,0,6
Cc1ccc(NC(=O)CN2C(=O)S/C(=C\C(=O)Nc3ccc(Cl)cc3)C2=O)cc1,4,4,-3,10,45*
CCOC(=O)N1CCN(C(=O)c2ccccc2NC(=O)c2ccc(F)cc2)CC1,11,13,-12,27,58*
COc1ccc(NS(=O)(=O)c2ccc3nc(COc4ccc(C#N)cc4)[nH]c3c2)cc1,8,17,-24,-7,-6
CCNC(=O)C1CCCN1S(=O)(=O)c1ccc(OC)cc1 (stereo unspecified),-11,-9,-18,-6,-2
C=CCN(c1ccccc1)S(=O)(=O)c1ccc(Cl)c(C(=O)OCC(=O)N(C)C2CCS(=O)(=O)C2)c1 (stereo unspecified),-1,6,-17,-6,2
Cc1ccc(OC(F)F)c(NC(=O)Nc2cccc(C(F)(F)F)c2)c1,8,20,-11,19,56*
CC1(C)C2CCC(C2)C1(C)N=C1OC(CCl)CS1 (stereo unspecified),53*,22,-13,14,52*
COc1ccc(CNc2nc(-c3cccnc3)nn2C(C)=O)cc1,-1,6,-20,99*,1
